ChEMBL document CHEMBL3407386, “Design, synthesis, and biological evaluation of tetrazole analogs of Cl-amidine as protein arginine deiminase inhibitors” (J Med Chem, 2015)
Blank lines part the entries; values can stand above or below the molecule they belong to. Active and inactive are the calls of the source. The rule behind the calls is not given here.

Legend:
[1] = tested on: U2OS; assay: Antiproliferative activity against human U2OS cells expressing PAD4 assessed as cell viability at 20 uM after 72 hrs by XTT assay; type: functional
Summary of the method: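 U2OS cells were treated the next day at 20 μM final for 72 h, with DMSO and Triton X-100 as controls. Viability was read by XTT absorbance at 475 nm.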

[2] = biological target: Protein-arginine deiminase type-4 (Homo sapiens) (UniProt Q9UM07); assay: Inhibition of PAD4 (unknown origin) using N-alpha-benzoyl-L-arginine ethyl ester as substrate assessed as citrulline production after 15 mins by COLDER assay
[3] = biological target: Protein-arginine deiminase type-2 (Homo sapiens) (UniProt Q9Y2J8); assay: Inhibition of PAD2 (unknown origin) using N-alpha-benzoyl-L-arginine ethyl ester as substrate assessed as citrulline production after 15 mins by COLDER assay
[4] = tested on: Liver; assay: Metabolic stability in mouse liver microsomes; type: ADME
[5] = species: Homo sapiens; assay: Selectivity ratio for PAD1 (unknown origin) over PAD3 (unknown origin)
[6] = biological target: Protein-arginine deiminase type-4 (Homo sapiens) (UniProt Q9UM07); assay: Ratio of Kinact to Ki for PAD4 (unknown origin) using N-alpha-benzoyl-L-arginine ethyl ester as substrate assessed as citrulline production after 15 mins by COLDER assay
[7] = biological target: T1, Protein-arginine deiminase type-1 (Homo sapiens) (UniProt Q9ULC6); assay: Ratio of Kinact to Ki for PAD1 (unknown origin) using N-alpha-benzoyl-L-arginine ethyl ester as substrate assessed as citrulline production after 15 mins by COLDER assay
T1 sequence (whole entry): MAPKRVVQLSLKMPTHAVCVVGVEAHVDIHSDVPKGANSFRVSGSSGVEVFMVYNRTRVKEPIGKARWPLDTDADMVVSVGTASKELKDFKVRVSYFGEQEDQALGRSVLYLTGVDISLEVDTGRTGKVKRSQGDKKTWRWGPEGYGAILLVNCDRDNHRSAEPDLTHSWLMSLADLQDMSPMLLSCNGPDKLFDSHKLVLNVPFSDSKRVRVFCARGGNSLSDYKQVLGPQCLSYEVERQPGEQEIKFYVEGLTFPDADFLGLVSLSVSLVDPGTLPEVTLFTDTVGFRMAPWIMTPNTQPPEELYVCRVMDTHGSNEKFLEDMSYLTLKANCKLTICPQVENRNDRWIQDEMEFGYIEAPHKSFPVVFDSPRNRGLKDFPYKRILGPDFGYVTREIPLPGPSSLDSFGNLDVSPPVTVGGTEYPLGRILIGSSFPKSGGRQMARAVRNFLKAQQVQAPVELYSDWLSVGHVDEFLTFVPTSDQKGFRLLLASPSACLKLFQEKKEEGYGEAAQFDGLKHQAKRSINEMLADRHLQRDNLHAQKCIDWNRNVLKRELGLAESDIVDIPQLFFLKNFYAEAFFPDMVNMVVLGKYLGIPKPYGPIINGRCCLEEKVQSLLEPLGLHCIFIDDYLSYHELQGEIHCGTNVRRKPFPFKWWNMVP

[8] = species: Homo sapiens; assay: Selectivity ratio for PAD1 (unknown origin) over PAD2 (unknown origin)
[9] = Cytotoxicity against human neutrophils assessed as cell viability after 4 hrs by XTT assay; type: cell-based; conditions: Neutrophil
Summary of the method: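 Freshly isolated human neutrophils in RPMI 1640 with 10% FBS were seeded at 40 000 cells/well on poly-L-lysine and allowed to adhere for 1 h. They were exposed to compound at 1–500 μM for 4 h, and viability was read by XTT.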

[10] = biological target: Protein-arginine deiminase type-4 (Mus musculus) (UniProt Q9Z183); assay: Inhibition of PAD4 in C57BL/6 mouse bone marrow neutrophils assessed as inhibition of PMA-stimulated neutrophil extracellular trap formation at […] preincubated for 30 mins followed by PMA stimulation measured after 3 to 4 hrs by […]
Summary of the method: (§1)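 C57BL/6 bone-marrow neutrophils were isolated on a Percoll gradient (69–78% interface, >95% Ly-6G+) and seeded at 1.5 × 10^5 on poly-L-lysine coverslips. They were pretreated for 30 min in Locke's solution, then given 100 nM PMA for 3–4 h, PFA-fixed, and stained with Hoechst and anti-myeloperoxidase. NETs (decondensed MPO+ nuclei) were counted blind over ≥5 fields as % of total cells.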

[11] = tested on: U2OS; assay: Antiproliferative activity against human U2OS cells expressing PAD4 assessed as cell viability after 72 hrs by XTT assay; type: functional, cell-based
Summary of the method: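 U2OS human osteosarcoma cells were plated and treated the next day with an eight-point concentration series for 72 h. Viability was read by XTT at 475 nm. EC50 was fitted to a dose–response equation with range (uninhibited minus background) and slope factor.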

[12] = biological target: T1, Protein-arginine deiminase type-1 (Homo sapiens); assay: Inhibition of PAD1 (unknown origin) using N-alpha-benzoyl-L-arginine ethyl ester as substrate assessed as citrulline production after 15 mins by COLDER assay
[13] = biological target: Protein-arginine deiminase type-4 (Mus musculus) (UniProt Q9Z183); assay: Inhibition of PAD4 in C57BL/6 mouse bone marrow neutrophils assessed as inhibition of PMA-stimulated neutrophil extracellular trap formation at 2 to 200 uM preincubated for 30 mins followed by PMA stimulation measured after 3 to 4 hrs by […]; summary of the method: as §1

Protein-arginine deiminase type-4 (Homo sapiens), sequence (Q9UM07 whole entry): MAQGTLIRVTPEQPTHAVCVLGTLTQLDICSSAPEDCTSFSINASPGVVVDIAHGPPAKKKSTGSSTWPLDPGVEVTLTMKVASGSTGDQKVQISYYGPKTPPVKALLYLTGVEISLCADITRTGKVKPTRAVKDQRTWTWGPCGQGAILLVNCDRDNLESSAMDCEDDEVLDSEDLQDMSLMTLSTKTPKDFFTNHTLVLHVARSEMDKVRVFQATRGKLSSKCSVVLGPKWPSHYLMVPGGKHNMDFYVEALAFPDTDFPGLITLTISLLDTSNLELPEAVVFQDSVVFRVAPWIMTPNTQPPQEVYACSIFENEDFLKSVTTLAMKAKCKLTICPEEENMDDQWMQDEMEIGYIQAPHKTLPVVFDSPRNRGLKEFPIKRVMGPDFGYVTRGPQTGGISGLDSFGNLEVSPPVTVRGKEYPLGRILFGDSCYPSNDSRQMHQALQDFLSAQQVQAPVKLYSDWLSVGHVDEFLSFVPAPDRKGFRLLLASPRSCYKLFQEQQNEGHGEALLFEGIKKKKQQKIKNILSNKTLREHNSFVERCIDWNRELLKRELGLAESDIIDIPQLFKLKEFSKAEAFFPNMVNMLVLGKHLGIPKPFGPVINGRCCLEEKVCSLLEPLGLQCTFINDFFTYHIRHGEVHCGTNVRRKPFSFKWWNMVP
Protein-arginine deiminase type-4 (Mus musculus), sequence (Q9Z183 whole entry): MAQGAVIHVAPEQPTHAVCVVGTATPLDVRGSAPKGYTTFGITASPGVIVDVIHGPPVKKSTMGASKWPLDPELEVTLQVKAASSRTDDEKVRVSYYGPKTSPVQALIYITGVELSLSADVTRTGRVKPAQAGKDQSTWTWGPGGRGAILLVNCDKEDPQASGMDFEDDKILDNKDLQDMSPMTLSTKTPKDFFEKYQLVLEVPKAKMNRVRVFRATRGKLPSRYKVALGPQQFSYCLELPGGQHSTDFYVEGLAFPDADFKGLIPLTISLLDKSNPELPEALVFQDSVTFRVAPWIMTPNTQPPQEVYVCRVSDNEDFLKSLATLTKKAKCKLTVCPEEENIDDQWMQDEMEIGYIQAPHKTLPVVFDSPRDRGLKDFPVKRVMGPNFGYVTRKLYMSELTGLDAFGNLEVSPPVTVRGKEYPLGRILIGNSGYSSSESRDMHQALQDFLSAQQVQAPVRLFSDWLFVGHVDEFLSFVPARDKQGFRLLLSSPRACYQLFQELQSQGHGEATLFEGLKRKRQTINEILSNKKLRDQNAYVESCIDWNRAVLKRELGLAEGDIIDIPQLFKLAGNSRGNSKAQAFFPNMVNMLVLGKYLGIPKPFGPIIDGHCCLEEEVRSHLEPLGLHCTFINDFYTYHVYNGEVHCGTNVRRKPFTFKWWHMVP
Protein-arginine deiminase type-2 (Homo sapiens), sequence (Q9Y2J8 whole entry): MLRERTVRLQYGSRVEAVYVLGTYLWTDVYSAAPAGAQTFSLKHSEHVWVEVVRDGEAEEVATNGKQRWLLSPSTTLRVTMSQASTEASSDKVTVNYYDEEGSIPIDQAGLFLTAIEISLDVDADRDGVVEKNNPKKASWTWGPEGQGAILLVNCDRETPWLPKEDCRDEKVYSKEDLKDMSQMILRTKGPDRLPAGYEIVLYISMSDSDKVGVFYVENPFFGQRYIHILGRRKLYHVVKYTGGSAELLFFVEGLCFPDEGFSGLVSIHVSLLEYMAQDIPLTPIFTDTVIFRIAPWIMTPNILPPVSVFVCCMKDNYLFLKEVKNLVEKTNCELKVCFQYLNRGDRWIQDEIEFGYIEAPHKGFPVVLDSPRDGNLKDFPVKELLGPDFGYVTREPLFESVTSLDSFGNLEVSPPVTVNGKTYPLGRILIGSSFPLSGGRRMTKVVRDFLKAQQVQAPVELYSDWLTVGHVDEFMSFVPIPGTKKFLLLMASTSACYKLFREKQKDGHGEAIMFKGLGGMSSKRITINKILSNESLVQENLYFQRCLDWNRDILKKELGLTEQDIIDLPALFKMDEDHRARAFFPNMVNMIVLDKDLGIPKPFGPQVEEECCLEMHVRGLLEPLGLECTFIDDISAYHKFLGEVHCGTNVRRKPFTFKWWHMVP

SMILES: CC(C)(C)n1nnc([C@H](CCCNC(=N)CCl)NC(=O)c2ccccc2)n1
- Activity [1]: inactive

SMILES: CC(C)(C)n1nnc([C@H](CCCNC(=N)CF)NC(=O)c2ccccc2C(=O)O)n1
- inhibition [2]: inactive
- Activity [1]: inactive
- inhibition [3]: Active
- Stability [4]: Stable

SMILES: CC(C)(C)n1nnc([C@H](CCCNC(=N)CCl)NC(=O)c2ccccc2C(=O)O)n1
- EC50 [9]: 985 µM
- Activity [1]: inactive
- Stability [4]: Stable
- inhibition [10]: Active

SMILES: CC(C)(C)n1nnc([C@H](CCCNC(=N)CF)NC(=O)c2ccc(-c3ccccc3)cc2)n1
- inhibition [2]: inactive
- viability at 20 µM ([1]; read-out: Activity): > 50%
- Stability [4]: Stable
- EC50 [11]: 45 µM

SMILES: N=C(CCl)NCCC[C@H](NC(=O)c1ccccc1)c1nn[nH]n1
- Activity [1]: inactive

SMILES: CC(C)(C)n1nnc([C@H](CCCNC(=N)CCl)NC(=O)c2ccc(-c3ccccc3)cc2)n1
- EC50 [9]: 31 µM
- inhibition [2]: inactive
- EC50 [11]: 10 µM

SMILES: N=C(CCl)NCCC[C@H](NC(=O)c1ccccc1)C(N)=O
- inhibition [13]: Active

SMILES: N=C(CCl)NCCC[C@H](NC(=O)c1ccc(-c2ccccc2)cc1)c1nn[nH]n1
- Activity [1]: inactive

The next lines start with results.

- Selectivity ratio [5]: 15
- Ratio [6]: 159000 M⁻¹ min⁻¹
- Ratio [7]: 82000 M⁻¹ min⁻¹
- Selectivity ratio [8]: 15
SMILES: N=C(CCl)NCCC[C@H](NC(=O)c1ccccc1C(=O)O)c1nn[nH]n1
- Activity [1]: inactive

- inhibition [2]: inactive
SMILES: N=C(CF)NCCC[C@H](NC(=O)c1ccccc1)C(N)=O

- inhibition [2]: inactive
SMILES: N=C(CF)NCCC[C@H](NC(=O)c1ccc(-c2ccccc2)cc1)c1nn[nH]n1
- Activity [1]: inactive

- inhibition [2]: inactive
- inhibition [12]: Active
- Selectivity ratio [5]: 20
- Selectivity ratio [8]: 20
- Stability [4]: Stable
SMILES: N=C(CF)NCCC[C@H](NC(=O)c1ccccc1C(=O)O)c1nn[nH]n1
- Activity [1]: inactive

- inhibition [2]: inactive
SMILES: N=C(CF)NCCC[C@H](NC(=O)c1ccccc1)c1nn[nH]n1
- Activity [1]: inactive

- inhibition [2]: inactive
SMILES: CC(C)(C)n1nnc([C@H](CCCNC(=N)CF)NC(=O)c2ccccc2)n1
- Activity [1]: inactive
